Consider twelve compounds from ChEMBL document CHEMBL1148825, “Beta- and gamma-di- and tripeptides as potential substrates for the oligopeptide transporter hPepT1” (J Med Chem, 2007).

Each structure is given as a SMILES string. Active and inactive are the calls of the source. The calls are words filed in the database; no cut-off is given here. Square brackets hold non-standard residues; d marks the D form. Peptide text beside a SMILES is read from it. Sar = CNCC(=O)O

Data set [1] in a line: Apparent permeability from apical to basolateral side of human Caco-2 cells in presence of 5 mM GlySar. The class given is ADME, cell-based. The settings on record: Caco-2, with GlySar 5 mM.
The nature of data set [2]: Apparent permeability from apical to basolateral side of human Caco-2 cells. The class given is ADME, cell-based. The procedure, abridged: (§1)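 Caco-2 monolayers (passage 94-100) on polycarbonate inserts, differentiated 24 ± 1 days. Transport in HBSS with pH gradient: apical pH 6.0 (10 mM MES), basolateral pH 7.4 (25 mM HEPES), 0.5% DMSO final. Samples taken at intervals, replaced with HBSS + 0.5% DMSO. Papp = dQ/dt × 1/(A × c0), from steady-state flux; n = 3-4.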

A short description of data set [3]: Apparent permeability from basolateral to apical side of human Caco-2 cells. The class given is ADME, cell-based. A digest of the protocol:
as §1

Data set [4] concerns the target T1, Solute carrier family 15 member 1 (Homo sapiens) (UniProt P46059).
T1 sequence (whole entry): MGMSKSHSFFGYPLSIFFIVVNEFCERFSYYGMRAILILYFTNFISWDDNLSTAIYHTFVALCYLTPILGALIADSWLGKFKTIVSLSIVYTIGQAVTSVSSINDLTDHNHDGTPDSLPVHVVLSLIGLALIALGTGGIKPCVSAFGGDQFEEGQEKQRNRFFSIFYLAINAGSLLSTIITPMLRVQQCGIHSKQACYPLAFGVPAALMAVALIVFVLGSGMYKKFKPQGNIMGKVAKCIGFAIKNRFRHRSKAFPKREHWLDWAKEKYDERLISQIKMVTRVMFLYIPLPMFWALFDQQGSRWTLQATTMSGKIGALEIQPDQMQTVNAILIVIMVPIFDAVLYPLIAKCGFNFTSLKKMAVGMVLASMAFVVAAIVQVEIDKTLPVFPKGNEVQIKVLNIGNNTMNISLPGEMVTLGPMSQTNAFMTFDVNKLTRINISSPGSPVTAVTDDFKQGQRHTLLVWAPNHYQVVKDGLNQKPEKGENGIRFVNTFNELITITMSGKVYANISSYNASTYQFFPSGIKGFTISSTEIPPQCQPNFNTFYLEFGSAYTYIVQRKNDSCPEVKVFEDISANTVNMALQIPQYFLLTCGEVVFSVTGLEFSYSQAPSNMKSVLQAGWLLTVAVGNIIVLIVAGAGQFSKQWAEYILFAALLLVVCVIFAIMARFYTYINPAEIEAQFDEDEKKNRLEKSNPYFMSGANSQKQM
As to the kind of experiment: Inhibition of [3H]GlySar uptake at human PepT1 in Caco-2 cells. In kind it is cell-based. The procedure, abridged:
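Uptake into differentiated Caco-2 monolayers under apical pH 6.0/basolateral pH 7.4 HBSS. 5 min incubation with 1 µCi/mL [3H]GlySar (250 nM), with or without 4 mM test compound in the apical donor chamber. Stopped by removing solution and three ice-cold HBSS washes. Monolayer radioactivity counted relative to control; SD, n = 3, significance at p < 0.05.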

The nature of data set [5]: Apparent permeability across human Caco-2 cells. The class given is ADME, cell-based. A digest of the protocol:
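Caco-2 monolayers (passage 94-100) on 0.4 µm polycarbonate inserts, seeded 4.4 × 10^5 cells per cm2, differentiated 24 ± 1 days. Transport in HBSS with 0.5% DMSO, apical pH 6.0 (10 mM MES), basolateral pH 7.4 (25 mM HEPES); P-gp runs at pH 7.4. Both directions sampled over time. Papp = dQ/dt × 1/(A × c0); n = 3-4.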

Data set [6] can be described thus: Apparent permeability from apical to basolateral side of human Caco-2 cells at pH 7.4 after 180 mins. In kind it is ADME, cell-based. The settings on record: Caco-2, pH 7.4. The procedure, abridged:
(§2)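 Caco-2 monolayers (passage 94-100, differentiated 24 ± 1 days on inserts). Transport in HBSS at pH 7.4 on both sides, 0.5% DMSO final, over 180 min. Run with and without P-gp inhibitor GF120918 at 2 µM. Samples taken at intervals. Papp from steady-state flux divided by filter area and initial donor concentration.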

A short description of data set [7]: Apparent permeability from basolateral to apical side of human Caco-2 cells at pH 7.4 after 180 mins. The class given is ADME, cell-based. The settings on record: Caco-2, pH 7.4. The procedure, abridged: as §2

With `CC(C)C[C@H](CCNC(=O)[C@H](C)CCNC(=O)[C@@H](CCN)C(C)C)C(=O)O`, the Papp A→B in data set [1] came out at 0.26 nm/s; in data set [2] it was 0.34 nm/s. Further, the Papp B→A in data set [3] was 0.94 nm/s. In addition, the result in data set [4] was inactive.

`C[C@@H](CC(=O)O)NC(=O)C[C@H](C)NC(=O)C[C@@H](N)CO`: the Papp A→B in data set [1] worked out at 0.43 nm/s; in data set [2], 0.44 nm/s. For the same compound, in data set [4], the outcome was inactive.

On to `C[C@H](N)CC(=O)N[C@@H](CCCCN)CC(=O)N[C@H](CC(=O)O)Cc1ccccc1`, for which the Papp A→B came out at 0.39 nm/s in data set [1] and 0.49 nm/s in data set [2]. Further, the apparent permeability from basolateral to apical (Papp B→A) in data set [3] is 0.61 nm/s. Further, in data set [4], the result was Active.

As to `CN(CC(=O)O)C(=O)CN` [GLYCYLSARCOSINE] (H-Gly-[Sar]-OH), in data set [5], the Papp is 110 nm/s.

For `CCC[C@@H](C[C@H](C)NC(=O)[C@H](C)C[C@@H](NC(=O)[C@@H](Cc1ccccc1)C[C@@H](C)N)C(C)C)C(=O)O`, the apparent permeability from apical to basolateral (Papp A→B) in data set [1] amounted to 0.28 nm/s; in data set [2] it was 0.33 nm/s. Moreover, in data set [3], the Papp B→A is 0.97 nm/s. The outcome in data set [4] was Active. For the same compound, the Papp A→B at 3 h in data set [6] was 0.21 nm/s. Also, the Papp B→A at 3 h in data set [7] came to 1.15 nm/s.

As to `CC(C)[C@H](N)CC(=S)N[C@@H](C)CC(=O)O`, the Papp A→B in data set [1] was determined as 3.93 nm/s; in data set [2], 7.54 nm/s. Further, the Papp B→A in data set [3] amounted to 1.24 nm/s. Besides, the outcome in data set [4] was Active.

With `NCCCC[C@@H](CC(=O)N[C@H](CC(=O)O)Cc1ccccc1)NC(=O)C[C@@H](N)CO`, the Papp A→B in data set [1] came out at 0.31 nm/s; in data set [2], 0.37 nm/s. In data set [3], the Papp B→A was 0.71 nm/s. In addition, the outcome in data set [4] was Active.

For `CC(C)C[C@@H](CC(=O)O)NC(=O)[C@@H](C)CN`, the figures for the Papp A→B in data set [1] and in data set [2] were 0.55 nm/s and 0.95 nm/s, respectively. For the same compound, the Papp B→A in data set [3] was found to be 0.84 nm/s. In addition, the result in data set [4] was Active.

With `CC(C)C[C@@H](CNC(=O)[C@@H](C)CNC(=O)[C@H](CN)C(C)C)C(=O)O`, the Papp A→B in data set [1] was 0.23 nm/s; in data set [2], 0.24 nm/s. Moreover, in data set [3], the Papp B→A came to 0.71 nm/s. Moreover, the result in data set [4] was Active.

Turning to `C[C@H](N)CC(=O)N[C@@H](CCCCN)CC(=O)O`, the Papp A→B in data set [2] is 0.37 nm/s. Moreover, the apparent permeability from basolateral to apical (Papp B→A) in data set [3] was found to be 0.78 nm/s. Further, in data set [4], the result was Active. The Papp A→B at 3 h in data set [6] came to 0.44 nm/s. In addition, the Papp B→A at 3 h in data set [7] worked out at 0.51 nm/s.

For the compound `NCCCC[C@H](N)CC(=O)N[C@H](CC(=O)O)Cc1ccccc1`, the Papp A→B was 0.45 nm/s in data set [1] and 0.72 nm/s in data set [2]. Also, in data set [3], the Papp B→A was determined as 0.75 nm/s. Further, in data set [4], the outcome was Active.

As for `CC(C)C[C@@H](CC(=O)O)NC(=O)C[C@H](C)N`, the Papp A→B stood at 2.91 nm/s in data set [1] and 6.13 nm/s in data set [2]. Moreover, in data set [3], the Papp B→A turned out to be 1.29 nm/s. Further, the result in data set [4] was Active.
